# Laboratory results published in publication PMC11913021 (Journal of Medicinal Chemistry, 2024).
# Like-named read-outs stand apart in the source and are kept apart here.
# Columns and labels:
# Assay type in all cases: cell-based
# PLD = PLD activity inhibition in A549 cells; conditions: read-out: IC50 for PLD inhibition
# A549 cells = experiment: WST-1 cell viability assay, A549; conditions: read-out: IC50 of viability
# Method in brief: (§1)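 Cells grown in DMEM or RPMI 1640 with 10% FBS and 1% penicillin/streptomycin at 37 °C, 5% CO2. Seeded at 5 × 10^3 cells/well and held 24 h at 37 °C, then exposed to test compound for 48 h. WST-1 absorbance was read at 450 nm, in triplicate. IC50 was taken as the concentration giving 50% growth inhibition versus control.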
# HCT116 cells = experiment: WST-1 cell viability assay, HCT116; conditions: read-out: IC50 of viability; HCT116, WST-1, 48 h
# Method in brief: as §1
IC50 (PLD),"IC50 (A549 cells; A549, WST-1, 48 h)",IC50 (HCT116 cells),"IC50 (A549 cells; Homo sapiens, A549, 48 h)",Compound
3.1 µM,50 µM,> 50 µM,–,"3,5-Bis(trifluoromethyl)phenyl 5-Fluoro-1H-indole-2-carboxylate [3ac]"
–,–,–,18.5 µM,"C[C@@H](CN1CCC(n2c(=O)[nH]c3cc(Cl)ccc32)CC1)NC(=O)c1ccc2ccccc2c1 [VU0155069, reference compound]"
4.31 µM,> 200 µM,> 50 µM,–,"N-(3,4-Dihydroxyphenyl)-5-fluoro-1H-indole-2-carboxamide [4c]"
